Like-named read-outs stand apart in the source and are kept apart here.
Columns and labels:
TEX cells [1] = assay: Methylcellulose clonal growth assay with TEX cells; assay type: cell-based, human; details: 11 d growth on methylcellulose
Procedure, shortened: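 TEX cells were suspended in methylcellulose medium with penicillin (100 I.U./mL) and streptomycin (100 µg/mL) at a final 1.2 × 10⁴ cells/mL, i.e. 6,000 cells/well. Test compound, diluted in TEX medium, or DMSO (0.05%, control) was added. Cells were plated as technical triplicates and grown 11 d at 37 °C, 5% CO₂. Two people counted colonies independently at 10X. Values are the mean of 3 biological replicates ± S.D., with unpaired t-tests against DMSO.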

[2] = test system: murine AML cell line B140H (cytarabine-resistant); assay: Murine cytotoxicity assay, B140H; assay type: cell-based; details: read-out: Growth inhibitory activity (IC50) B140H
Procedure, shortened: (§1)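 Murine AML lines were used: B117P and B140P from BXH-2 mice, which develop leukemia from an endogenous murine leukemia virus, and their counterparts B117H and B140H. Cells per well were 25,000 (B117P), 28,000 (B117H), 36,000 (B140P) and 44,000 (B140H) in 96-well format. IC50 values are mean ± S.D. from biological triplicate.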

[3] = test system: GBM6 (glioblastoma multiforme); assay: Alamar blue cytotoxicity assay, GBM6; assay type: cell-based, human
DU-145 (prostate cancer) = assay: Alamar blue cytotoxicity assay, DU-145; assay type: cell-based, human
Measured LogD7.4 = assay type: physicochemical; details: pH 7.4
Procedure, shortened: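 LogD at pH 7.4 was determined experimentally by liquid-liquid distribution chromatography, run by a contract analytical lab. Each value is the average of two measurements. The assay's measurable range is 1–5 log units.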

[4] = test system: HL-60 (acute promyelocytic leukemia); assay: Alamar blue cytotoxicity assay, HL-60; assay type: cell-based, human
[5] = test system: total bone marrow cell population; assay: Flow cytometry viability of total bone marrow cells; assay type: cell-based, human
Procedure, shortened: (§2)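 Cells were plated at 1 × 10⁶ cells/mL with test compound (25 µM) or doxorubicin (0.5 µM) for 12 h (final DMSO 0.03%). Staining was CD34/CD38, then Annexin V/7-AAD, with over 5 × 10⁴ events. Viability is the unstained fraction, mean ± S.D. of n ≥ 3; unpaired t-tests.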

TEX cells [6] = assay: Alamar blue cytotoxicity assay, TEX; assay type: cell-based, human; details: read-out: Growth inhibitory activity (IC50) TEX
Procedure, shortened: (§3)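 Suspension cells (CCRF-CEM; TEX in IMDM with L-glutamine, 15% FBS, SCF 20 ng/mL, IL-3 2 ng/mL, penicillin/streptomycin) were seeded at 10,000 cells/well 24 h before compound addition. Cultures were kept at 37 °C in humidified 5% CO₂. Viability was read with Alamar blue. IC50 is mean ± S.D. of n ≥ 3 biological replicates.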

[7] = test system: murine AML cell line B117P; assay: Murine cytotoxicity assay, B117P; assay type: cell-based; details: read-out: Growth inhibitory activity (IC50) B117P
Procedure, shortened: as §1

[8] = test system: murine AML cell line B140P; assay: Murine cytotoxicity assay, B140P; assay type: cell-based; details: read-out: Growth inhibitory activity (IC50) B140P
Procedure, shortened: as §1

[9] = test system: MCF-7 (breast adenocarcinoma); assay: Alamar blue cytotoxicity assay, MCF-7; assay type: cell-based, human
Procedure, shortened: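 MCF-7 cells were grown in MEM with 10% FBS, bovine insulin 0.01 mg/mL, penicillin and streptomycin at 37 °C in 5% CO₂. They were detached with trypsin-EDTA or TrypLE and seeded at 5,000 cells/well 24 h before dosing. Readout was Alamar blue reduction. IC50 is mean ± S.D. from n ≥ 3 biological replicates.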

CD34+CD38− TEX cells = assay: Flow cytometry viability of CD34+CD38− TEX cells; assay type: cell-based; details: Homo sapiens, 12 h; for viability at 25 µM: read-out: cell viability of CD34+CD38− TEX cells
Procedure, shortened: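 TEX cells at 1 × 10⁶ cells/mL were dosed for 12 h at 37 °C, 20% O₂, 5% CO₂ (final DMSO 0.03% v/v). Test compound was given at 25, 15 or 2.5 µM; the doxorubicin reference at 2.5, 0.5 or 0.05 µM. Cells were stained for CD34/CD38 (10 min, 4 °C), then Annexin V-FITC/7-AAD (10 min, RT, dark). Over 5 × 10⁴ events were collected. Viable cells were double-negative. Values are mean ± S.D. of 3–5 biological replicates; unpaired t-test versus untreated.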

TEX cells [10] = assay: Intracellular ROS induction; assay type: cell-based, human; details: 30 min
Procedure, shortened: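 TEX cells were seeded at 5 × 10⁵ cells/mL and incubated overnight at 37 °C, 5% CO₂. They were then exposed to test compound at 25 or 100 µM, with H₂O₂ 100 µM as positive control. CellROX Green (5 µM final) was added at once, followed by 30 min at 37 °C. Cells were washed twice in FACS buffer and 5 × 10⁴ events recorded. Median fluorescence was normalized to untreated control. Runs were in quadruplicate (H₂O₂ triplicate); mean ± S.D.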

[11] = test system: U-87 MG (glioblastoma multiforme); assay: Alamar blue cytotoxicity assay, U-87 MG; assay type: cell-based, human; details: read-out: Growth inhibitory activity (IC50) U-87 MG
[12] = test system: CCRF-CEM (acute lymphoblastic leukemia); assay: Alamar blue cytotoxicity assay, CCRF-CEM; assay type: cell-based, human; details: read-out: Growth inhibitory activity (IC50) CCRF-CEM
Procedure, shortened: as §3

[13] = test system: murine AML cell line B117H (cytarabine-resistant); assay: Murine cytotoxicity assay, B117H; assay type: cell-based; details: read-out: Growth inhibitory activity (IC50) B117H
Procedure, shortened: as §1

[14] = test system: NCI/ADR-RES (ovarian cancer; adriamycin-resistant); assay: Alamar blue cytotoxicity assay, NCI/ADR-RES; assay type: cell-based, human; details: read-out: Growth inhibitory activity (IC50) NCI/ADR-RES; mean ± S.D.
Procedure, shortened: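 Adherent NCI/ADR-RES cells were seeded at 5,000 cells/well 24 h prior to compound treatment and kept at 37 °C, 5% CO₂. Growth was measured by Alamar blue. IC50 values are mean ± S.D. over n ≥ 3 biological replicates.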

mice = details: continuous oral dosing 100 mg/kg daily for over four weeks; cited from earlier work
[15] = canine, oral dosing 100 mg/kg; cited from earlier work
[16] = mice, oral dosing 100 mg/kg; cited from earlier work
[17] = cited from earlier work
CD34+CD38− BM cells [18] = assay: Flow cytometry viability of CD34+CD38− bone marrow cells; assay type: cell-based, human
Procedure, shortened: as §2

[19] = test system: NCI/ADR-RES (ovarian cancer; adriamycin-resistant); details: read-out: IC50 NCI/ADR-RES, previously reported; cited from earlier work
total BM = details: cited from earlier work
[20] = mouse plasma; cited from earlier work
CD34+CD38− BM cells [21] = details: 5 µM for 18 hrs; cited from earlier work
[22] = mice, oral dosing 40 mg/kg; cited from earlier work
[23] = Homo sapiens, GBM6, read-out: Growth inhibitory activity (IC50) GBM6
[24] = Homo sapiens, DU-145, read-out: Growth inhibitory activity (IC50) DU-145
[25] = Homo sapiens, HL-60, read-out: Growth inhibitory activity (IC50) HL-60
[26] = 15 µM, N.D. = clonal growth not detected
[27] = Homo sapiens, MCF7, read-out: Growth inhibitory activity (IC50) MCF-7
[28] = read-out: Growth inhibitory activity (IC50) GBM6, mean ± S.D.
[29] = read-out: Growth inhibitory activity (IC50) DU-145, mean ± S.D.
[30] = read-out: Growth inhibitory activity (IC50) HL-60, mean ± S.D.
[31] = read-out: Growth inhibitory activity (IC50) MCF-7, mean ± S.D.

chromatographic logD (Measured LogD7.4)	SMILES	IC50 ([2]; Mus musculus) [µM]	reduction in total BM viability ([5]; 25 µM, 12 h)	IC50 (TEX cells [6]; Homo sapiens, 48 h) [µM]	IC50 ([7]; Mus musculus) [µM]	IC50 ([8]; Mus musculus) [µM]	Colonies (mean number ± S.D.) (TEX cells [1]; 2.5 µM)	IC50 [9, 27] [µM]	viability at 25 µM (CD34+CD38− TEX cells) [%]	induction of intracellular ROS (MFI normalized to untreated control) (TEX cells [10]; 100 µM)	IC50 ([12]; Homo sapiens, CCRF-CEM) [µM]	IC50 ([13]; Mus musculus) [µM]	IC50 [14] [µM]	IC50 (DU-145 (prostate cancer); [29]) [µM]	IC50 [4, 30] [µM]	IC50 [9, 31] [µM]	IC50 ([12]; mean ± S.D.) [µM]	other results
	Nc1ccn([C@@H]2O[C@H](CO)[C@@H](O)[C@@H]2O)c(=O)n1 [AraC, cytarabine]																	Colonies (mean number ± S.D.) (TEX cells [1]; 0.1 µM): 2.6 ± 1.0
2.9	C=C1C(=O)O[C@@H]2/C=C(\C)CC/C=C(\C)CC[C@@H]12 [CTL, Costunolide]	2.8 ± 0.7	22–26%	4.9 ± 0.4	3.5 ± 0.4	3.6 ± 1.2	6.9 ± 3.6	17.5 ± 3.7	1 to 10	2.2 fold	2.3 ± 0.2	4.8 ± 0.7						IC50 [3, 23]: 7 ± 1.8 µM; IC50 (DU-145 (prostate cancer); [24]): 7.7 ± 2.8 µM; IC50 [4, 25]: 13 ± 0.2 µM; Colonies (mean number ± S.D.) (TEX cells [1]; [26]): 5.6 ± 4.7; IC50 ([11]; Homo sapiens, U-87 MG): 9.6 ± 0.8 µM
2.18	C=C1C(=O)O[C@H]2[C@H]1CCC(C)=C1CC[C@@](C)(O)[C@@H]12 [Compound 1, Micheliolide]	9.3 ± 1.5	22–26%	2.7 ± 0.4	6.4 ± 1	10 ± 0.4	4.2 ± 2.5	9.6 ± 1	1 to 10	2.9 fold	2.7 ± 1.1	8.8 ± 1.7						IC50 [3, 23]: 8.5 ± 0.7 µM; IC50 (DU-145 (prostate cancer); [24]): 14.8 ± 4 µM; IC50 [4, 25]: 9.2 ± 2.2 µM; induction of intracellular ROS (MFI normalized to untreated control) (TEX cells [10]; 25 µM): 1.7 fold; IC50 ([11]; Homo sapiens, U-87 MG): 17.8 ± 5 µM
	C=C1C(=O)OC2C1CCC(C)=CCCC1(C)OC21 (stereo not drawn) [Compound 2, cis-PTL]												9.4 ± 2.1	6 ± 4.2	8 ± 1.1	7.5 ± 0.8	2.2 ± 1	IC50 [3, 28]: 3.3 ± 0.8 µM; LogD7.4 (Measured LogD7.4; average of two measurements): 2.00; IC50 ([11]; mean ± S.D.): 9.1 ± 4.4 µM
	C/C1=C\CC[C@@]2(C)O[C@@H]2[C@H]2OC(=O)[C@@H](CN(C)C)[C@@H]2CC1.O=C(O)/C=C/C(=O)O [DMAPT, dimethylamino-parthenolide fumarate]												12.3 ± 2.7	8.4 ± 4.5	7.1 ± 0.4	10.4 ± 1.2	1.9 ± 0.4	toxicity to mice (mice): no measurable toxicity; Cmax [15]: 61 µM; Cmax [16]: 25 µM; increase of water solubility versus PTL [17]: ~ 1000 fold
	COc1cccc2c1C(=O)c1c(O)c3c(c(O)c1C2=O)C[C@@](O)(C(=O)CO)C[C@@H]3O[C@H]1C[C@H](N)[C@H](O)[C@H](C)O1 [DOX, Doxorubicin]																	reduction in total BM viability ([5]; 0.5 µM, 12 hr): 56%; Colonies (mean number ± S.D.) (TEX cells [1]; 0.1 µM): 0.7 ± 1.3; reduction in the primitive CD34+CD38− BM population viability (CD34+CD38− BM cells [18]; 0.5 µM, 12 hr): 85%; viability at 0.5 µM (CD34+CD38− TEX cells; read-out: viability of CD34+CD38− TEX cells): 6%; IC50 [19]: > 500 µM
	C=C1C(=O)O[C@@H]2[C@H]3O[C@]3(C)CC/C=C(\CO)CC[C@@H]12 [MelB, Melampomagnolide B]		22–26%				5.3 ± 1.6			No observable induction of ROS			15 ± 4.9	14.3 ± 5.9	7.5 ± 3	9.5 ± 1.9	5.5 ± 1.2	IC50 ([2]; mean ± S.D.): 2.2 ± 0.7 µM; IC50 [3, 28]: 4.5 ± 1.9 µM; IC50 (TEX cells [6]; 48 hr treatment, mean ± S.D.): 6.8 ± 2.3 µM; IC50 ([7]; mean ± S.D.): 2.1 ± 0.8 µM; IC50 ([8]; mean ± S.D.): 2.9 ± 1 µM; Colonies (mean number ± S.D.) (TEX cells [1]; [26]): 0.1 ± 0.3; induction of intracellular ROS (MFI normalized to untreated control) (TEX cells [10]; 25 µM): No observable induction of ROS; IC50 ([11]; mean ± S.D.): 16.3 ± 6.8 µM; IC50 ([13]; mean ± S.D.): 2.5 ± 1 µM
1.79	C=C1C(=O)O[C@H]2[C@H]1CC/C(C)=C/CC[C@@]1(C)O[C@@H]21 [PTL, Parthenolide]	3.4 ± 1.1	48%	2.8 ± 0.2	1.1 ± 0.2	5.8 ± 2.3	2.6 ± 2.7	9.7 ± 2.8	1 to 10	1.6 fold	4.7 ± 1.6	4.7 ± 1.6						toxicity to total BM (total BM; 5 µM for 18 hrs): non-toxic; overall BM toxicity (total BM; 7.5 µM for 18 hrs): some overall BM toxicity; plasma half-life t1/2 [20]: 1.6 h; toxicity to primitive CD34+CD38− BM cells (CD34+CD38− BM cells [18]; 25 µM, 12 h): no significant toxicity; toxicity to CD34+CD38− BM cells (CD34+CD38− BM cells [21]): non-toxic; concentration in serum [22]: approximately 200 nM
	Nc1ccn([C@@H]2O[C@H](CO)[C@@H](O)C2(F)F)c(=O)n1 [gemcitabine]																	IC50 [19]: > 500 µM
	OO [hydrogen peroxide]									3.1 fold								

Reference: PMC4697833 (Bioorganic & medicinal chemistry, 2015)
